# Measurements reported in paper PMC4065498 (Chemical research in toxicology, 2010).
# Where “and” joins values, the source holds several entries; their conditions need not be identical. Equal entries are not always repeated. Entries after “also recorded” stand apart in the source; their conditions may differ.
# B1: recombinant human CES2 (Homo sapiens) (protein)
# chain: QDSASPIRTTHTGQVLGSLVHVKGANAGVQTFLGIPFAKPPLGPLRFAPPEPPESWSGVRDGTTHPAMCLQDLTAVESEFLSQFNMTFPSDSMSEDCLYLSIYTPAHSHEGSNLPVMVWIHGGALVFGMASLYDGSMLAALENVVVVIIQYRLGVLGFFSTGDKHATGNWGYLDQVAALRWVQQNIAHFGGNPDRVTIFGESAGGTSVSSLVVSPISQGLFHGAIMESGVALLPGLIASSADVISTVVANLSACDQVDSEALVGCLRGKSKEEILAINKPFKMIPGVVDGVFLPRHPQELLASADFQPVPSIVGVNNNEFGWLIPKVMRIYDTQKEMDREASQAALQKMLTLLMLPPTFGDLLREEYIGDNGDPQTLQAQFQEMMADSMFVIPALQVAHFQCSRAPVYFYEFQHQPSWLKNIRPPHMKADHGDELPFVFRSFFGGNYIKFTEEEEQLSRKMMKYWANFARNGNPNGEGLPHWPLFDQEEQYLQLNLQPAVGRALKAHRLQFWKKALPQKIQELEEPEERHTEL
# B2: recombinant human CES1 (Homo sapiens) (protein)
# chain: GHPSSPPVVDTVHGKVLGKFVSLEGFAQPVAIFLGIPFAKPPLGPLRFTPPQPAEPWSFVKNATSYPPMCTQDPKAGQLLSELFTNRKENIPLKLSEDCLYLNIYTPADLTKKNRLPVMVWIHGGGLMVGAASTYDGLALAAHENVVVVTIQYRLGIWGFFSTGDEHSRGNWGHLDQVAALRWVQDNIASFGGNPGSVTIFGESAGGESVSVLVLSPLAKNLFHRAISESGVALTSVLVKKGDVKPLAEQIAITAGCKTTTSAVMVHCLRQKTEEELLETTLKMKFLSLDLQGDPRESQPLLGTVIDGMLLLKTPEELQAERNFHTVPYMVGINKQEFGWLIPMQLMSYPLSEGQLDQKTAMSLLWKSYPLVCIAKELIPEATEKYLGGTDDTVKKKDLFLDLIADVMFGVPSVIVARNHRDAGAPTYMYEFQYRPSFSSDMKPKTVIGDHGDELFSVFGAPFLKEGASEEEIRLSKMVMKFWANFARNGNPNGEGLPHWPEYNQKEGYLQIGANTQAAQKLKDKEVAFWTNLFAKKAVEKPPQTEHIEL
# Key:
# [1] = biological target: T1, recombinant human CES2 (Homo sapiens, UniProt O00748); test: Hydrolysis of 2AG and PG-Gs by recombinant CES2; assay type: biochemical; details: for Km / kcat: human CES2, average ± SE of 2-4 independent experiments
# T1 sequence (O00748 27-559): B1 chain
# [2] = biological target: T2, recombinant human CES1 (Homo sapiens, UniProt P23141); test: Hydrolysis of 2AG and PG-Gs by recombinant CES1; assay type: biochemical; details: for Km / kcat: human CES1, average ± SE of 2-4 independent experiments
# T2 sequence (P23141 18-567): B2 chain
# [3] = biological target: T3, recombinant human MAGL (Homo sapiens, UniProt Q99685); assay type: biochemical; details: substrate 25 μM, 15 min, recombinant human enzymes
# T3 sequence (Q99685 1-303): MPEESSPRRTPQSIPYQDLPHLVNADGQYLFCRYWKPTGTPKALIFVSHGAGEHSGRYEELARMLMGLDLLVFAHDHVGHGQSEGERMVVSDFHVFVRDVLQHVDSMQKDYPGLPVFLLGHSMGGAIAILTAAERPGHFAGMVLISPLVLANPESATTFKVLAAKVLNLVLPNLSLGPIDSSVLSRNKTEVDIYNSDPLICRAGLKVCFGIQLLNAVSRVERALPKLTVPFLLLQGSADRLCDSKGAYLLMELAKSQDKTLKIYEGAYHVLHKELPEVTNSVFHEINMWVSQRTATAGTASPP
# Outline: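 Purified recombinant human enzymes were compared; CES1 was expressed in baculovirus-infected Spodoptera frugiperda cells.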
# [4] = test system: CES1-depleted THP1 monocyte lysates; test: PG-G and 2AG hydrolysis by CES1-immunodepleted THP1 monocyte lysates; assay type: biochemical, human; details: 25 μM PG-G or 10 μM 2AG, 30 min; versus preimmune IgG control
# Outline: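 THP1 monocyte lysate was solubilised in 50 mM Tris-HCl (pH 7.4) with 0.5% w/v Brij (1 h, 4°C). It was then incubated overnight with anti-CES1 or preimmune IgG plus protein A-agarose, and depletion was checked by western blot. Substrate (25 μM PG-G or 10 μM 2AG) in the same buffer was preheated 5 min at 37°C, then started with 10-30 μg supernatant lysate; 2AG ran 30 min. Reactions were run in duplicate or triplicate across ≥2 IP experiments, compared by Student's t-test.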
# [5] = test system: intact THP1 monocytes; assay type: cell-based, human; details: PO 1 μM, 30 min; substrate 25 μM, 60 min
# [6] = test system: THP1 macrophages; test: In situ formation of PG-Gs by LPS-primed THP1 macrophages given exogenous 2AG; assay type: cell-based, human
# [7] = test system: lipid glyceryl ester hydrolase activities of THP1 monocyte lysates
# [8] = test system: THP1 macrophages; test: PG-G and 2AG levels in LPS-primed THP1 macrophages stimulated with ionomycin; assay type: cell-based, human; details: oxon 1 μM, ionomycin 5 μM
# [9] = test system: THP1 foam cells; test: Endogenous 2AG produced by cholesterol-loaded THP1 macrophages; assay type: cell-based, human; details: 24 h
# [10] = test system: 31-32kDa enzyme in THP1 lysates; test: Activity-based protein profiling with FP-biotin in THP1 lysate: 31-32kDa enzyme; assay type: biochemical, human
# Outline: (§1)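 THP1 monocyte lysate (1 mg/ml protein in 50 mM Tris-HCl, pH 7.4) was labelled with 2 μM FP-biotin for 1 h at room temperature. Irreversible inhibitors were preincubated for 30 min (37°C) before the probe. For the reversible inhibitor, lysate received inhibitor, then 0.2 μM FP-biotin for 7.5 min, short of full labelling. Reactions were stopped in reducing SDS loading buffer (95°C, 5 min), run on SDS-PAGE and blotted with avidin-HRP.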
# [11] = biological target: T3, recombinant human MAGL; test: Off-target test: 2AG hydrolysis by recombinant human MAGL with S-3030; assay type: biochemical; details: S-3030 50 μM, 2AG 25 μM, 10 min pre-incubation
# [12] = biological target: T4, native CES1 in THP1 lysates (Homo sapiens, UniProt P23141); test: Activity-based protein profiling with FP-biotin in THP1 lysate: CES1; assay type: biochemical
# T4 sequence (P23141 18-567): B2 chain
# Outline: as §1
# [13] = biological target: T2, recombinant human CES1; test: Recombinant human CES1 activity using pNPV as substrate; assay type: biochemical; details: data not shown
# [14] = biological target: T2, recombinant human CES1; test: Off-target test: 2AG hydrolysis by recombinant human CES1 with NAM; assay type: biochemical; details: NAM 50 μM, 2AG 25 μM, 10 min pre-incubation
# [15] = substrate: CCCCC/C=C\C/C=C\C/C=C\C/C=C\CCCC(=O)OC(CO)CO; test: Hydrolysis of 2AG and PG-Gs by recombinant CES2; assay type: biochemical; details: other: human CES2; average ± SE of 2-4 independent experiments; pH 7.4; 37.0 °C
# [16] = substrate: CCCCC/C=C\C/C=C\C/C=C\C/C=C\CCCC(=O)OC(CO)CO; test: Hydrolysis of 2AG and PG-Gs by recombinant CES1; assay type: biochemical; details: other: human CES1; average ± SE of 2-4 independent experiments; pH 7.4; 37.0 °C
# [17] = 1 μM PO 30 min prior to 10 μM 2AG, LPS-pretreated THP1 macrophages
# [18] = maximal inhibition using 100 μM S-3030
molecule,measurement,setting,value
prostaglandin E2 glyceryl ester [PGE2-G],Km,[1],705 ± 380 µM
same,kcat,[1],150 ± 81 min⁻¹
same,Km,[2],250 ± 60 µM
same,kcat,[2],90 ± 16^b min^−1
same,hydrolysis rate by MAGL relative to CES1,[3],2 fold
same,reduction of hydrolysis activity of CES1-depleted lysate,[4],80%
"CCOP(=O)(OCC)Oc1ccc([N+](=O)[O-])cc1 [PO, paraoxon]","inhibition of hydrolysis of exogenous 2AG, PGE2-G, or PGF2α-G by intact THP1 monocytes",[5],~ 50%
same,increase in PGE2-G levels,[6]; [17],2 fold
same,increase in PGF2α-G levels,[6]; [17],4 fold
same,inhibition of PGE2-G hydrolysis activity in THP1 cell lysate,[7]; oxon 1 μM,near complete inhibition
same,inhibition of hydrolysis of exogenous 2AG in THP1 lysate,"[7]; oxon 1 μM, 2AG 10 μM",35%
same,inhibition of 2AG hydrolysis activity in THP1 lysate,[7]; oxon 10 μM,did not further enhance inhibition
same,knock down of 2AG hydrolysis activity in THP1 monocyte lysate,[7]; oxon 500 μM,55%
same,"PGF2α-G, PGE2-G, and 2AG levels compared to vehicle-treated cells following ionomycin stimulation",[8],did not significantly elevate
same,amount of 2AG in culture medium relative to control group,[9]; oxon 1 μM,3.1 fold
same,amount of 2AG in culture medium relative to control group,[9]; oxon 10 μM,3.5 fold
"CCCCC/C=C\C/C=C\C/C=C\C/C=C\CCCC(=O)NCCO [AEA, arachidonoyl ethanolamide]",hydrolysis of AEA by recombinant CES2,[1]; amide-containing substrate,neither enzyme could hydrolyze
same,hydrolysis of AEA by recombinant CES1,[2]; amide-containing substrate,neither enzyme could hydrolyze
prostaglandin F2α glyceryl ester [PGF2α-G],hydrolysis relative to PGE2-G using CES2 (judged by kcat/Km),[1],6.5 fold
same,hydrolysis by CES2 relative to CES1,[1]; Table 1,three times faster
same,Km,[1],35 ± 4.1 µM
same,kcat,[1],49 ± 5.4^a min^−1
same,Km,[2],93 ± 43 µM
same,kcat,[2],"29 ± 3.5^a,b min^−1"
same,hydrolysis rate by MAGL relative to CES1,[3],4 fold
same,reduction of hydrolysis activity of CES1-depleted lysate,[4],50%
COc1ccc2c(c1)c(CC(=O)O)c(C)n2C(=O)c1ccc(Cl)cc1 [indomethacin],formation of PG-Gs by THP1 macrophages,[6]; indomethacin 3 μM added along with CPO prior to 2AG,blocked formation of PG-Gs
"CCCCC/C=C\C/C=C\C/C=C\C/C=C\CCCC(=O)OC(CO)CO [2AG, 2-arachidonoylglycerol]",kcat,[1],43 min⁻¹
same,control THP1 lysate hydrolysis activity,"[7]; 25 μM substrate, no inhibitor",2.5 nmol product/min/mg protein
same,kcat,[2],59 min⁻¹
same,reduction of hydrolysis activity of CES1-depleted lysate,[4],64%
"O=C1C(=O)c2sccc2-c2ccsc21 [S-3030, thieno[3,2-e][1]benzothiophene-4,5-dione]",inhibition of the 31-32kDa enzyme (FP-biotin band intensity),"[10]; S-3030 0-100 μM, FP-biotin 0.2 μM, 7.5 min",not reduced
same,inhibition of 2AG hydrolysis in THP1 monocyte lysate,[7]; [18],55% and 50%
same,inhibition of PGE2-G hydrolysis in THP1 monocyte lysate,[7]; [18],97% and > 95%
same,inhibition of PGF2α-G hydrolysis in THP1 monocyte lysate,[7]; [18],80%
same,inhibition of recombinant human MAGL activity,[11],did not inhibit; also recorded: does not inhibit
same,IC50,[12],~23 µM
O=C(Oc1ccc([N+](=O)[O-])cc1)N1CCC(C(O)(c2ccc3c(c2)OCO3)c2ccc3c(c2)OCO3)CC1 [JZL184],inhibition of the 31-32kDa enzyme (FP-biotin activity probe),"[10]; concentrations as high as 100 μM, 30 min",not inhibited
same,reduction of PGF2α-G hydrolytic activity in THP1 monocyte lysate,[7]; maximal reduction by JZL184,80%
same,inhibition of CES1 in THP1 cell lysate (FP-biotin activity blot),[12]; JZL184 as low as 0.1 μM,completely inhibit
same,inhibition of recombinant human CES1 activity using pNPV as substrate,[13],potently inhibit
CN(Cc1cccc(-c2ccncc2)c1)C(=O)Oc1ccc(-c2ccc(C(N)=O)cc2)cc1 [WWL70],inhibition of 2AG hydrolytic activity in THP1 cell lysate,[7]; specific ABHD6 inhibitor,did not inhibit; also recorded: does not inhibit
"CCCCC/C=C\C/C=C\C/C=C\C/C=C\CCCC(=O)N1C(=O)C=CC1=O [NAM, N-arachidonoyl maleimide]",inhibition of recombinant CES1 activity toward 2AG,[14],inhibits
B1,Km,[15],46 ± 13 µM
same,kcat,[15],0.717 ± 0.0667 s⁻¹
B2,Km,[16],49 ± 11 µM
same,kcat,[16],0.983 ± 0.0667 s⁻¹
